One test concerns the target mTRPC6 mutant ^mW679A (Mus musculus, UniProt Q61143, W679A). As to the kind of experiment: whole-cell patch-clamp, mTRPC6 mutant W679A. The format is cell-based. To be noted: saturated agonist. Put shortly: (§1)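 Transiently transfected HEK293 cells expressing mouse or human TRPC6 WT, or sequence-verified mouse point mutants, recorded 24–48 h post-transfection. Conventional whole-cell clamp at −60 mV and 23 °C, gap-free; test compound applied by Y-tube. Pipette: CsCl/HEPES/BAPTA, 400 nM free Ca2+, pH 7.2. Bath: NaCl-based, 2 mM CaCl2, pH 7.4. EC50 from Hill fit of concentration–current data. Mutant screen used current ratios (10/5 μM or 3/1 μM). At least 3 transfection batches.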

The next test has as its target T1, mouse TRPC6 (mTRPC6-WT) (Mus musculus, UniProt Q61143).
T1 sequence (Q61143 1-930): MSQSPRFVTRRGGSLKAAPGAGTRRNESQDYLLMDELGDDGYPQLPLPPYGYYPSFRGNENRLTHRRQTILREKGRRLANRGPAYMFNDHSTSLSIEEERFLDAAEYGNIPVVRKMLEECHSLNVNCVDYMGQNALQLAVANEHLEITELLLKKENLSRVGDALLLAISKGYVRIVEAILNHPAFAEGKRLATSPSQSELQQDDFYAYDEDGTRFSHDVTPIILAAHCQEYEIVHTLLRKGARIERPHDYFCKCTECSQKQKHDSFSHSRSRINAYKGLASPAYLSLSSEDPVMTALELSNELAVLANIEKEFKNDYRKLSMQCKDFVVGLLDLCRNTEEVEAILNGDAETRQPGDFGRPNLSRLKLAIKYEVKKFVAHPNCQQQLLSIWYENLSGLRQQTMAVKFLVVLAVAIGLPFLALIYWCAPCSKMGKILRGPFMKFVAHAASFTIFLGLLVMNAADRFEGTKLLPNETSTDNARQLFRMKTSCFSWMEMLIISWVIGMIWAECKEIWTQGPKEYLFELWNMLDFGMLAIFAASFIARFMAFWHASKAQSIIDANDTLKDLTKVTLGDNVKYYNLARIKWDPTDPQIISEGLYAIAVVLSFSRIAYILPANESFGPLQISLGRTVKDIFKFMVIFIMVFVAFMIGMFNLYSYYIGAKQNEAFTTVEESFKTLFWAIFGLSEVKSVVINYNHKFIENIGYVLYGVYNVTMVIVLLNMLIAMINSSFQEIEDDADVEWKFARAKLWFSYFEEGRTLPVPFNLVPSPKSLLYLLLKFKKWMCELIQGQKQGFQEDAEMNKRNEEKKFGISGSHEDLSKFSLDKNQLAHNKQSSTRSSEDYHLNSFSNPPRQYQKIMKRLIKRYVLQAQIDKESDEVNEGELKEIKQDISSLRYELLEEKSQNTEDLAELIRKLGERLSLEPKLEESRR
As to the kind of experiment: whole-cell patch-clamp, mTRPC6-WT expressed in HEK293 cells. It counts as cell-based. Put shortly:
as §1

The target of another test is mTRPC6 mutant ^mY704W (Mus musculus, UniProt Q61143, Y704W). The experiment in a line: whole-cell patch-clamp, mTRPC6 mutant Y704W. The format is cell-based. The procedure, abridged:
as §1

A further test has as its target T2, mTRPC6 mutant ^mE672D (Mus musculus, UniProt Q61143, E672D).
T2 sequence (Q61143 1-930 E672D): T1 sequence (Q61143 1-930) with E672D
The experiment in a line: whole-cell patch-clamp, mTRPC6 mutant E672D. The format is cell-based. Put shortly:
as §1

For a further test, the target named is mTRPC6 mutant ^mV709A (Mus musculus, UniProt Q61143, V709A). The experiment in a line: whole-cell patch-clamp, mTRPC6 mutant V709A. The format is cell-based. The procedure, abridged:
as §1

For the next test, the target named is hTRPC6 mutant ^hY705W (Homo sapiens, UniProt Q9Y210, Y705W). The experiment in a line: whole-cell patch-clamp, hTRPC6 mutant Y705W. It counts as cell-based.
The next test deals with TRPC3/6/7. To be noted: read-out: EC50 (concentration yielding half maximum response); measured by patch-clamp rather than calcium imaging; cited from earlier work.
The target of the next test is mTRPC6 mutant ^mE700A (Mus musculus, UniProt Q61143, E700A). The experiment in a line: whole-cell patch-clamp, mTRPC6 mutant E700A. The format is cell-based. The conditions noted are these: saturated agonist. The procedure, abridged:
as §1

Another test deals with mTRPC6 mutant ^mN701A (Mus musculus, UniProt Q61143, N701A). The experiment in a line: whole-cell patch-clamp, mTRPC6 mutant N701A. It counts as cell-based. To be noted: saturated agonist. Put shortly:
as §1

Another test relates to mTRPC6 mutant ^mK688R. As to the kind of experiment: whole-cell patch-clamp, mTRPC6 mutant K688R. It counts as cell-based, mouse. The conditions noted are these: ^mK688R (S3 pocket). The procedure, abridged: as §1
The test system of another test is mTRPC6 mutant ^mR463K. The experiment in a line: whole-cell patch-clamp, mTRPC6 mutant R463K. The format is cell-based, mouse. The conditions noted are these: ^mR463K (S1 pocket). The procedure, abridged: as §1

SMILES strings stand for the structures. Where a chain is given by its changes, count along the chain named. Where “and” joins values, the source holds several entries; their conditions need not be identical. Identical values can stand only once.

Sequence of mTRPC6 mutant ^mY704W (Q61143 whole entry Y704W): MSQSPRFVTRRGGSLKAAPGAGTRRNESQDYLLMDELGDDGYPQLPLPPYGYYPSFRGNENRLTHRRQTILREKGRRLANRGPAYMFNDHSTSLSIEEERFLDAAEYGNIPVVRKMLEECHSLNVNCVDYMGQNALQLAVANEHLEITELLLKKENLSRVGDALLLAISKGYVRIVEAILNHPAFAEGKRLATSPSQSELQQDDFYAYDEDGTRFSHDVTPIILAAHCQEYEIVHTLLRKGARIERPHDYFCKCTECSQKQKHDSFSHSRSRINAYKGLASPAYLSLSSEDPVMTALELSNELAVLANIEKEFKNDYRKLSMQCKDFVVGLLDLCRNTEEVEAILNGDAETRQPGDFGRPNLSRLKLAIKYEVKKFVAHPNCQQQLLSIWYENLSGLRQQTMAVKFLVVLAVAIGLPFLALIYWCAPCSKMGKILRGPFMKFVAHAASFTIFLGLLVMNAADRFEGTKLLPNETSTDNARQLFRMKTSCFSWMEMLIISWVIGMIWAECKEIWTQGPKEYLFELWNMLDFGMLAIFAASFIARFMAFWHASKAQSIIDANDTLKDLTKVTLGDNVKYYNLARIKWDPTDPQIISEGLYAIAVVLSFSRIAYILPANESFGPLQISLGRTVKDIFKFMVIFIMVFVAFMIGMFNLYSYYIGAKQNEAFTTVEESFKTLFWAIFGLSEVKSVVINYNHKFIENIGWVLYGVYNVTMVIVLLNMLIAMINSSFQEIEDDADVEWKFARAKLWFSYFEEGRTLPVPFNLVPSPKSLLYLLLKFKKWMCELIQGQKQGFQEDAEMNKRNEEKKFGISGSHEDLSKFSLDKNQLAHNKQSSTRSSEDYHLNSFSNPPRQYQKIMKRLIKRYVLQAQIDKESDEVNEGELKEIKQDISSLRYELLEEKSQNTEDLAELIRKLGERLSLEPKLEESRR
Sequence of mTRPC6 mutant ^mE700A (Q61143 whole entry E700A): as the sequence (Q61143 whole entry Y704W) above, with E700A, W704Y counted along it
Sequence of mTRPC6 mutant ^mV709A (Q61143 whole entry V709A): as the sequence (Q61143 whole entry Y704W) above, with W704Y, V709A counted along it
Sequence of hTRPC6 mutant ^hY705W (Q9Y210 whole entry Y705W): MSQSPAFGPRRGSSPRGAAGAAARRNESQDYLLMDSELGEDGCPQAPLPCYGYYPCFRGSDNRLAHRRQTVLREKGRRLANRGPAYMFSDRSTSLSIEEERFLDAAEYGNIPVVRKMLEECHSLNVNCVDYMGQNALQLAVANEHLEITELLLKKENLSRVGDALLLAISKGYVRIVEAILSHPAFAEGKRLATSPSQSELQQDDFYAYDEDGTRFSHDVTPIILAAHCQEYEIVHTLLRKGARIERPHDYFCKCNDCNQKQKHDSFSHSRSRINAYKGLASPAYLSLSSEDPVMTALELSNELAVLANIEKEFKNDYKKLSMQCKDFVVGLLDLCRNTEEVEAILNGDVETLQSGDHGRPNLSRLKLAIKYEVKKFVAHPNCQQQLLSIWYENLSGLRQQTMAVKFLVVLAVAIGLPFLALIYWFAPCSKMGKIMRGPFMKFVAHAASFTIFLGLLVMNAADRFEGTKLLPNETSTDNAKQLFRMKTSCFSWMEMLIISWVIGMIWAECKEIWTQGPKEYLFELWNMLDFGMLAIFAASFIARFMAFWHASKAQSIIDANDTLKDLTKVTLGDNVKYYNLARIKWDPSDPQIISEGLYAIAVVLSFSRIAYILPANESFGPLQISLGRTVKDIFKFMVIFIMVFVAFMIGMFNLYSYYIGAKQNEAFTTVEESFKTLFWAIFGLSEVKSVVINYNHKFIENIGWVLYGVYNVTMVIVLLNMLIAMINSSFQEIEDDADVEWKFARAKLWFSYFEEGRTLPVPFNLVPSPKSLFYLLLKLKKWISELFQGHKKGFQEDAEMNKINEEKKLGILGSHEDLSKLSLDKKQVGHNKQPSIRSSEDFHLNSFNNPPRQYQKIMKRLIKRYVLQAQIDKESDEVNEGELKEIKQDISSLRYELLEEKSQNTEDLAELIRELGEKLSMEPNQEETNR
Sequence of mTRPC6 mutant ^mW679A (Q61143 whole entry W679A): as the sequence (Q61143 whole entry Y704W) above, with W679A, W704Y counted along it
Sequence of mTRPC6 mutant ^mN701A (Q61143 whole entry N701A): as the sequence (Q61143 whole entry Y704W) above, with N701A, W704Y counted along it

`CCOC(=O)N1CCC(c2cc(O)n3nc(C)c(-c4ccc(F)cc4)c3n2)CC1` [M085, Ethyl 4-(3-(4-fluorophenyl)-7-hydroxy-2-methylpyrazolo[1,5-a]pyrimidin-5-yl)piperidine-1-carboxylate]: the agonist-induced current entry on mTRPC6 mutant ^mW679A, at mTRPC6 mutant ^mE700A and on mTRPC6 mutant ^mN701A was “disappearance” throughout. Moreover, the EC50 was ~5 µM and 3.8 µM on mouse TRPC6 (mTRPC6-WT) (EC50 of channel activation, mTRPC6-WT, whole-cell, −60 mV, Hill fit); 26.7 ± 4.04 µM on mTRPC6 mutant ^mY704W; 25.1 ± 5.64 µM at mTRPC6 mutant ^mE672D; 6.95 ± 2.13 µM on mTRPC6 mutant ^mV709A; 35.3 ± 6.15 µM at hTRPC6 mutant ^hY705W; 4.66 ± 0.03 µM in the test with TRPC3/6/7. Also, the “ratio of M085 activation current I10 μM/I5 μM” value at mouse TRPC6 (mTRPC6-WT) (mTRPC6-WT) is listed as 1.65 ± 0.21; at mTRPC6 mutant ^mE672D (^mE672D (S2 pocket)), 3.27 ± 0.91; with mTRPC6 mutant ^mK688R, 1.80 ± 0.22; with mTRPC6 mutant ^mR463K, 1.54 ± 0.17. The “Imax (maximal current density)” value at mouse TRPC6 (mTRPC6-WT) (mTRPC6-WT, 30 μM M085 (saturated)) is recorded as 75.11 ± 14.20 pA/pF; on mTRPC6 mutant ^mY704W (^mY704W, 100 μM agonist) it was 3.27 ± 1.12 pA/pF; at mTRPC6 mutant ^mE672D (^mE672D, 100 μM agonist), 10.28 ± 1.19 pA/pF. In addition, the “effect of DTNB on agonist-mediated activation” value on mouse TRPC6 (mTRPC6-WT) (mTRPC6-WT, DTNB covalent modification) is given as “no effect”. For the same molecule, the saturation concentration entry on mouse TRPC6 (mTRPC6-WT) (mTRPC6 activation) is given as “approximately 10 μM”.

Values taken from article PMC8458982 (The Journal of Biological Chemistry, 2021).
